One may read the IC50 as the concentration that gives 50% inhibition. The low end stands for greater potency, the high end for weaker potency. The term pIC50 denotes the IC50 on a negative log10 scale, so that one unit is a factor of ten. Low readings indicate a high IC50, high ones a low IC50.

We go through 3 compounds from ChEMBL document CHEMBL1142610, “Phenanthroquinolizidine alkaloids from the roots of Boehmeria pannosa potently inhibit hypoxia-inducible factor-1 in AGS human gastric cancer cells” (J Nat Prod, 2006).

pIC50: −log10 of the molar value. Activity calls are given as the source filed them. No cut-off for these calls is given here.

In one assay the test system is AGS. Kind of assay: Inhibition of hypoxia-induced VEGF expression in human AGS cells after 16 hrs by RT-PCR analysis. Type of assay: functional, cell-based. Put shortly:
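AGS cells at 1.5 × 10^5 cells/cm2 pretreated 1 h with graded concentrations, then 16 h hypoxia (1% O2). Total RNA isolated and VEGF transcript detected by RT-PCR: 25 cycles (94 °C 30 s, 58 °C 30 s, 72 °C 1 min). Products run on 2% agarose with ethidium bromide staining. At least three experiments.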

In assay [1] the target is T1, Hypoxia inducible factors; HIF-1-alpha, HIF-2-alpha (Homo sapiens, UniProt Q16665+Q99814). Kind of assay: Inhibition of hypoxia-induced HIF1 activation in human AGS cells after 16 hrs by pGL3-HRE-luciferase reporter gene assay. Type of assay: cell-based. Put shortly: (§1)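 AGS cells transiently cotransfected with pGL3-HRE-Luc (six HRE copies from human VEGF gene) plus pRL-CMV, plated 4 × 10^4 cells/well, grown 48 h. Then treated with graded concentrations and held 16 h in hypoxia (1% O2, 94% N2, 5% CO2). Dual-luciferase read-out, firefly normalized to renilla. 17-DMAG positive control. At least three independent experiments.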
Background: In a reporter assay the amount or activity of a reporter protein is the signal.

The target in assay [2] is T1, Hypoxia inducible factors; HIF-1-alpha, HIF-2-alpha. Put plainly: Inhibition of hypoxia-induced HIF1 activation in human AGS cells at 100 nM after 16 hrs by pGL3-HRE-luciferase reporter gene assay. Type of assay: cell-based. A digest of the protocol:
as §1

Assay [3] addresses Hypoxia-inducible factor 1-alpha (Homo sapiens) (UniProt Q16665). Kind of assay: Inhibition of hypoxia-induced HIF1alpha protein accumulation in human AGS cells after 12 hrs by Western blot. Type of assay: cell-based. Put shortly:
(§2)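 AGS cells plated at 1.5 × 10^5 cells/cm2 and left overnight at 37 °C. Pretreated 1 h with graded concentrations, then 12 h hypoxia (1% O2, 94% N2, 5% CO2, 37 °C). Total lysates (50 µg) run on 6% SDS-PAGE. Blotted with monoclonal anti-HIF-1α or anti-HIF-1β, ECL detection. TOPO I served as loading control. At least three experiments.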
A general note: In western blotting, separated proteins are transferred to a membrane and probed.

Assay [4] has as its target Aryl hydrocarbon receptor nuclear translocator (Homo sapiens) (UniProt P27540). Kind of assay: Inhibition of hypoxia-induced HIF1beta protein accumulation in human AGS cells after 12 hrs by Western blot. Type of assay: cell-based. A digest of the protocol:
as §2

Assay [5] is described as follows: Inhibition of hypoxia-induced HIF1 activation. Put shortly:
as §1

Assay [6] has as its target T1, Hypoxia inducible factors; HIF-1-alpha, HIF-2-alpha. Kind of assay: Inhibition of hypoxia-induced HIF1 activation in human AGS cells at 300 nM after 16 hrs by pGL3-HRE-luciferase reporter gene assay. Type of assay: cell-based. A digest of the protocol:
as §1

Chain of Aryl hydrocarbon receptor nuclear translocator (Homo sapiens) (P27540 whole entry): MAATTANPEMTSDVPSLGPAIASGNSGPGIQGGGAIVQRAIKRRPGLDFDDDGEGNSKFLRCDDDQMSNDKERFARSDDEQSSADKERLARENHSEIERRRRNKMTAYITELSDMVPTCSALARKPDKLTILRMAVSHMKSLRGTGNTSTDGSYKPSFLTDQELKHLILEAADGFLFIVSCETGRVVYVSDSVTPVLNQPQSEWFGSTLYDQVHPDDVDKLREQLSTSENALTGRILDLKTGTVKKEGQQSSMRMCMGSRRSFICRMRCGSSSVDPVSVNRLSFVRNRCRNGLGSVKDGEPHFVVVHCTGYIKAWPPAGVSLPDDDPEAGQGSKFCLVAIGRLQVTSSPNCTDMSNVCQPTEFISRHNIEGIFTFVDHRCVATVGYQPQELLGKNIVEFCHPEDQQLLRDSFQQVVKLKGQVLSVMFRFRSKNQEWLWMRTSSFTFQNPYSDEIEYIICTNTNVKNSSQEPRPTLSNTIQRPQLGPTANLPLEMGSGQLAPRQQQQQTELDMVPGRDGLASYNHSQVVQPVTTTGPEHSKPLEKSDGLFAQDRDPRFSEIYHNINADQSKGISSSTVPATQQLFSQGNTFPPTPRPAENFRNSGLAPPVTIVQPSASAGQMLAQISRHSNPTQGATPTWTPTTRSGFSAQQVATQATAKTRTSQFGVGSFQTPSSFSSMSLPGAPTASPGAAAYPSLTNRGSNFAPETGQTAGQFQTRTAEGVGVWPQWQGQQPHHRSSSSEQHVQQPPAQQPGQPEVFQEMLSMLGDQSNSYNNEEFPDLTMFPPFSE
Chain of Hypoxia-inducible factor 1-alpha (Homo sapiens) (Q16665 whole entry, looked up): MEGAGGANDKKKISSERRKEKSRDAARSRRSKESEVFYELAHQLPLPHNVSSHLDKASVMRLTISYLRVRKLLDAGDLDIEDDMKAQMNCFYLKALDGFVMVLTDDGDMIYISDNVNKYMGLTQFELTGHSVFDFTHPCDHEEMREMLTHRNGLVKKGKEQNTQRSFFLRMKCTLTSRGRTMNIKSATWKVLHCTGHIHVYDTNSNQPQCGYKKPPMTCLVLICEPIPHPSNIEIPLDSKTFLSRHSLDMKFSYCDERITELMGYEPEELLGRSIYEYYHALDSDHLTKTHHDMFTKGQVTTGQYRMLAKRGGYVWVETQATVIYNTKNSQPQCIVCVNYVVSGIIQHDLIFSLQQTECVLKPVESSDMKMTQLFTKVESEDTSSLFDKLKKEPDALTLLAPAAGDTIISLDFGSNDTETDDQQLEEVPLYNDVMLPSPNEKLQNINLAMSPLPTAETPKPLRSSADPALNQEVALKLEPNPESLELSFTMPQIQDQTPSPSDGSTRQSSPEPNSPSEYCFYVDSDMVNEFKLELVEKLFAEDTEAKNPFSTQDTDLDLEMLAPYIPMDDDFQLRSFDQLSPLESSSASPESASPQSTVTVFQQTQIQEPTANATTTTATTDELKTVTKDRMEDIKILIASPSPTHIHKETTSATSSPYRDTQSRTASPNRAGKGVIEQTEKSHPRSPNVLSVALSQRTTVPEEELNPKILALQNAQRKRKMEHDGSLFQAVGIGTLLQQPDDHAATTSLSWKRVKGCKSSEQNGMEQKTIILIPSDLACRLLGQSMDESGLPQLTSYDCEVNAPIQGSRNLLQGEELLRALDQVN

Turning to `COc1ccc2c3c(c4cc(OC)c(OC)cc4c2c1)C[C@H]1CCCCN1C3` [CRYPTOPLEURINE], the Activity entry (with AGS; in assay [3]) was “Dose-dependent effect” throughout. Moreover, the IC50 in assay [1] turned out to be 8.7 nM. The result in assay [2] was Active. Also, the outcome in assay [4] was inactive.
On to `COc1ccc([C@@H](O)[C@@H](C)Oc2ccc([C@H]3O[C@H](c4ccc(O[C@H](C)[C@H](O)c5ccc6c(c5)OCO6)c(OC)c4)[C@H](C)[C@H]3C)cc2OC)cc1OC` [MANASSANTIN B], for which, in assay [5], the pIC50 is 8.52.
With `COc1ccc2c3c(c4cc(OC)c(OC)cc4c2c1)[C@@H](O)[C@H]1CCCCN1C3`, the result in assay [6] was Active. The compound also returned a half-maximal inhibitory concentration (IC50) in assay [1] of 48.1 nM. Also, in assay [3], the Activity entry was “Dose-dependent effect”. The outcome in assay [4] was inactive.
